Test [1] concerns the target T1, Microtubule-associated protein tau (Homo sapiens, UniProt P10636). Nature of the test: Binding affinity to hyperphosphorylated tau protein in alzheimer disease patient brain by immunohistochemical staining analysis. The note with it: tested as the 125I-labelled form. The essentials:
(§1)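 Autoradiography on 6-µm deparaffinized paraffin serial sections from an autopsy-confirmed AD case; control brain section also run. [125I]SBIM-3 (92.5 kBq/100 µL) for 1 h at room temperature, 50% EtOH for 2 h, water wash 30 s, then imaging plate exposure overnight. Labelling was compared with adjacent sections immunostained for phospho-tau (AT8) or Aβ1–42 (BC05).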

For test [2], the target named is T1, Microtubule-associated protein tau. In words: Binding affinity to recombinant human tau (441 amino acid residues) aggregates expressed in Escherichia coli assessed as apparent dissociation constant after 30 mins by fluorescence spectroscopic analysis. The note with it: read-out: Kd(app). In outline: (§2)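 Tau: human 441-aa tau expressed in E. coli, aggregated at 1 mg/mL in MES buffer pH 6.8 with 0.1 mg/mL heparin, 37 °C for 3 days with shaking. Abeta1-42 aggregated at 0.25 mg/mL in PBS pH 7.4, 37 °C for 42 h with shaking. Aggregates at final 10 µg/mL were incubated with ligand (final 0.02–10 µM) for 30 min at room temperature. Apparent Kd was taken from fluorescence saturation curves at ex 440 nm, em 510 nm (tau) or em 480 nm (Abeta). Mean ± SEM of six independent experiments.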

The target in test [3] is T2, Amyloid-beta precursor protein (Homo sapiens, UniProt P05067). In words: Binding affinity to amyloid beta (1 to 42) in alzheimer disease patient brain by immunohistochemical staining analysis. The note with it: tested as the 125I-labelled form. The essentials: as §1
Test [4] deals with T1, Microtubule-associated protein tau. In words: Binding affinity to hyperphosphorylated tau protein in entorhinal cortex of alzheimer disease patient brain at 300 uM after 30 mins by fluorescence microscopic analysis. The test is classed as tissue-based. The essentials:
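Deparaffinized entorhinal cortex section from the same AD patient, incubated 30 min with ligand in 50% ethanol, then washed 30 s in ethanol. Imaged by fluorescence microscopy (excitation 450–490 nm, emission 510–560 nm). Spots were matched to Thioflavin S staining of the same patient's section.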

The target in test [5] is T2, Amyloid-beta precursor protein. Nature of the test: Binding affinity to amyloid beta (1 to 42) (unknown origin) aggregates assessed as apparent dissociation constant after 30 mins by fluorescence spectroscopic analysis. The note with it: read-out: Kd(app). In outline:
as §2

The species entered for test [6] is Homo sapiens. In words: Selectivity ratio of Kd(app) for amyloid beta (1 to 42) (unknown origin) aggregates to Kd(app) for recombinant human tau (441 amino acid residues) aggregates. In outline:
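Human 441-aa tau, expressed in E. coli, was aggregated at 1 mg/mL (MES pH 6.8, 0.1 mg/mL heparin, 37 °C, 3 days, shaking). Aβ1–42 was aggregated at 0.25 mg/mL (PBS pH 7.4, 37 °C, 42 h). Aggregates were incubated 30 min at room temperature with ligand, and fluorescence read at ex 440 nm, em 510 nm (tau) or 480 nm (Aβ). Apparent Kd came from saturation curves over six independent experiments, and the ratio is Kd(Aβ)/Kd(tau).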

Activity calls are given as the source filed them. The rule behind the calls is not given here.

Activity, Kd and Selectivity ratio data for 1 compound are collected here from ChEMBL document CHEMBL2384977, “Synthesis and biological evaluation of novel styryl benzimidazole derivatives as probes for imaging of neurofibrillary tangles in Alzheimer's disease” (Bioorg Med Chem, 2013).

T1 sequence (P10636 whole entry): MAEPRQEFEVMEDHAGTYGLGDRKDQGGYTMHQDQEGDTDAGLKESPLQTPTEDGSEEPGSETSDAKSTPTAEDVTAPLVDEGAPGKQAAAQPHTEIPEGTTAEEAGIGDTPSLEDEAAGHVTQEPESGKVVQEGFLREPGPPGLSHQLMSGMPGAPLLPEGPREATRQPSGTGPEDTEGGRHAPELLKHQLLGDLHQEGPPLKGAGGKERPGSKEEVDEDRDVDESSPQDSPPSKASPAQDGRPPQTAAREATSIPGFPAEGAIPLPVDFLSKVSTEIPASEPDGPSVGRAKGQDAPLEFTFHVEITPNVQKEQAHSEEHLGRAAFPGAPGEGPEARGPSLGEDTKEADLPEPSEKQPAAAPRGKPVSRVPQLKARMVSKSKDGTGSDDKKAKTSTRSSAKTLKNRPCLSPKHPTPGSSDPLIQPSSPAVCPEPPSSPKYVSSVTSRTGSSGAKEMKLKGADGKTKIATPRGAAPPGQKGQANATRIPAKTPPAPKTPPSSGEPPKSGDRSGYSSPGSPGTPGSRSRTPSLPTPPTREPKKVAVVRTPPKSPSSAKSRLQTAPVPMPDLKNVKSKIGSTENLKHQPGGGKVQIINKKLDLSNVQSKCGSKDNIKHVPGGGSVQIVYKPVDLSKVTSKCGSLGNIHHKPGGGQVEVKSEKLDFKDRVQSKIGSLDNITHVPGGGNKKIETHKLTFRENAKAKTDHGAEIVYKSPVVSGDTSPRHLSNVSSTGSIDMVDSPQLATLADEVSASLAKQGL
T2 sequence (P05067 whole entry): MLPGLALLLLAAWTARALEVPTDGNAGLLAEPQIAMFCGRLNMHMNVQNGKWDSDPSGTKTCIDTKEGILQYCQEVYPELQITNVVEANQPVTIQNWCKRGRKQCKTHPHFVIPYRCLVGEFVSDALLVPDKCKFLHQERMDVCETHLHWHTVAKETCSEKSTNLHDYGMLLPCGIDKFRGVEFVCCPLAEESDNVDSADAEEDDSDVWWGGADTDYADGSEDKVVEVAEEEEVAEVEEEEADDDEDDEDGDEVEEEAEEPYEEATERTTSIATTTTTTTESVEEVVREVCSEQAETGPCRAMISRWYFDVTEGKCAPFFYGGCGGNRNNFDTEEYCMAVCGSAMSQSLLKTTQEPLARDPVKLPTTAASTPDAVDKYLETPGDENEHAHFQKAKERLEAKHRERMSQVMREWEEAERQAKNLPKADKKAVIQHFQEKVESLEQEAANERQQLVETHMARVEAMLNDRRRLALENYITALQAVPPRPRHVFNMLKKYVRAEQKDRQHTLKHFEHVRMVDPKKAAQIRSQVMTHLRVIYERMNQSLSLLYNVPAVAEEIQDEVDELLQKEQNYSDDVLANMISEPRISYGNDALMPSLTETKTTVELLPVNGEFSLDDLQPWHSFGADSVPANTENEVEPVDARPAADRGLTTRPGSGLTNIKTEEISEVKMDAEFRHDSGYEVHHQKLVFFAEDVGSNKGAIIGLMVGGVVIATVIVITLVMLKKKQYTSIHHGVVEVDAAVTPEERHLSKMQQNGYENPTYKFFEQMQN

On to `CN(C)c1ccc(/C=C/c2nc3ccc(I)cc3[nH]2)cc1`, for which the result in test [1], in test [3] and in test [4] was Active. In addition, the Kd in test [2] worked out at 300 nM; in test [5], 820 nM. The Selectivity ratio in test [6] is 2.73.
